Experimental data as given in ChEMBL document CHEMBL5696444 (Nat Commun, 2017).
Activity calls are given as the source filed them. No cut-off for these calls is given here.

Key:
[1] = biological target: Dual specificity protein kinase CLK1 (Homo sapiens) (UniProt P49759); assay: Inhibition of CLK (unknown origin) in human HCT-116 cells assessed as induction in alternative splicing effect in S6K skipped exon /canonical form incubated for 6 hrs by RT-PCR analysis; format: cell-based; details: dose 0.2-5 µM
Chain of Dual specificity protein kinase CLK1 (Homo sapiens) (P49759 whole entry, looked up, canonical isoform): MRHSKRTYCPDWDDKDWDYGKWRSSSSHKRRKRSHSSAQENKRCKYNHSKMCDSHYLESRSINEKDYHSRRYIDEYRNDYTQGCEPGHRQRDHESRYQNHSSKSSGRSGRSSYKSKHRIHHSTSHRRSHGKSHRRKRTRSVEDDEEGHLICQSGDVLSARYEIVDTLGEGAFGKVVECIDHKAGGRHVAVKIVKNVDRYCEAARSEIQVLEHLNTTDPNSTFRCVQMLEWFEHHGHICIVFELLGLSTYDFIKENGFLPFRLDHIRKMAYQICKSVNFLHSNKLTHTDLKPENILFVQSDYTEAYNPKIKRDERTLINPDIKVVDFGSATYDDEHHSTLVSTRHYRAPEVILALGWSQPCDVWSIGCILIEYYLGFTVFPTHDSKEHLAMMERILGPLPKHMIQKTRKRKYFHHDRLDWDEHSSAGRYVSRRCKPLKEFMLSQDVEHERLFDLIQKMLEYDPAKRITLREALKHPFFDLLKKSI
How it was run: (§1)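 Cells exposed to graded T3 concentrations for 6 h (chosen to avoid cytotoxicity), with a DMSO vehicle control. Total RNA was reverse-transcribed with oligo-dT primers. Targeted splice or conjoined-gene products were quantified by real-time qPCR or by targeted next-generation sequencing. Conjoined-gene isoform expression was normalized to a sequenced housekeeping gene.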

[2] = biological target: SRSF protein kinase 1 (Homo sapiens) (UniProt Q96SB4); assay: Inhibition of SRPK1 (unknown origin) at 123 nM in the presence of ATP by Kinome scan method relative to control; details: time > 6.0 hrs
[3] = system: HCT-116; assay: Induction of apoptosis in human HCT-116 cells assessed as viable cells at 5 uM incubated for > 6 hrs by annexin V/PI staining based analysis (Rvb=90.04%); format: functional; details: read-out: Activity
[4] = system: HCT-116; assay: Induction of apoptosis in human HCT-116 cells assessed as early apoptosis at 1 uM incubated for > 6 hrs by annexin V/PI staining based analysis (Rvb=3.29%); format: functional
[5] = biological target: Interleukin-1 receptor-associated kinase 4 (Homo sapiens) (UniProt Q9NWZ3); assay: Inhibition of IRAK4 (unknown origin) at 100 nM in the presence of ATP by Kinome scan method relative to control
Chain of Interleukin-1 receptor-associated kinase 4 (Homo sapiens) (Q9NWZ3 whole entry): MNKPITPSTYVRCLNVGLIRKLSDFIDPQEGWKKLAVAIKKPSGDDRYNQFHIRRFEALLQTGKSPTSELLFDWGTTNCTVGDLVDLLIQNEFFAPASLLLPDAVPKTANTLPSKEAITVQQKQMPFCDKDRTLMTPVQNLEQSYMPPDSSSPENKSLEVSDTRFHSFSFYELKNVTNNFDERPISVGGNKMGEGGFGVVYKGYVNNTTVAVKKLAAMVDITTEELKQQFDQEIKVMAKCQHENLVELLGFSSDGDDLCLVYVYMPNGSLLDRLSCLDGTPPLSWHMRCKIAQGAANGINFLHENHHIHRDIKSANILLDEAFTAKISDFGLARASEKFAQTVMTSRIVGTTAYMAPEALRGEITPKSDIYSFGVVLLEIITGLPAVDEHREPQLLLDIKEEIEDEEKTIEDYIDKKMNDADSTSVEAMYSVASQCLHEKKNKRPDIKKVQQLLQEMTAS

[6] = biological target: Tyrosine-protein kinase ABL1 (Homo sapiens) (UniProt P00519); assay: Inhibition of ABL1 (unknown origin) at 100 nM in the presence of ATP by Kinome scan method relative to control
Chain of Tyrosine-protein kinase ABL1 (Homo sapiens) (P00519 whole entry): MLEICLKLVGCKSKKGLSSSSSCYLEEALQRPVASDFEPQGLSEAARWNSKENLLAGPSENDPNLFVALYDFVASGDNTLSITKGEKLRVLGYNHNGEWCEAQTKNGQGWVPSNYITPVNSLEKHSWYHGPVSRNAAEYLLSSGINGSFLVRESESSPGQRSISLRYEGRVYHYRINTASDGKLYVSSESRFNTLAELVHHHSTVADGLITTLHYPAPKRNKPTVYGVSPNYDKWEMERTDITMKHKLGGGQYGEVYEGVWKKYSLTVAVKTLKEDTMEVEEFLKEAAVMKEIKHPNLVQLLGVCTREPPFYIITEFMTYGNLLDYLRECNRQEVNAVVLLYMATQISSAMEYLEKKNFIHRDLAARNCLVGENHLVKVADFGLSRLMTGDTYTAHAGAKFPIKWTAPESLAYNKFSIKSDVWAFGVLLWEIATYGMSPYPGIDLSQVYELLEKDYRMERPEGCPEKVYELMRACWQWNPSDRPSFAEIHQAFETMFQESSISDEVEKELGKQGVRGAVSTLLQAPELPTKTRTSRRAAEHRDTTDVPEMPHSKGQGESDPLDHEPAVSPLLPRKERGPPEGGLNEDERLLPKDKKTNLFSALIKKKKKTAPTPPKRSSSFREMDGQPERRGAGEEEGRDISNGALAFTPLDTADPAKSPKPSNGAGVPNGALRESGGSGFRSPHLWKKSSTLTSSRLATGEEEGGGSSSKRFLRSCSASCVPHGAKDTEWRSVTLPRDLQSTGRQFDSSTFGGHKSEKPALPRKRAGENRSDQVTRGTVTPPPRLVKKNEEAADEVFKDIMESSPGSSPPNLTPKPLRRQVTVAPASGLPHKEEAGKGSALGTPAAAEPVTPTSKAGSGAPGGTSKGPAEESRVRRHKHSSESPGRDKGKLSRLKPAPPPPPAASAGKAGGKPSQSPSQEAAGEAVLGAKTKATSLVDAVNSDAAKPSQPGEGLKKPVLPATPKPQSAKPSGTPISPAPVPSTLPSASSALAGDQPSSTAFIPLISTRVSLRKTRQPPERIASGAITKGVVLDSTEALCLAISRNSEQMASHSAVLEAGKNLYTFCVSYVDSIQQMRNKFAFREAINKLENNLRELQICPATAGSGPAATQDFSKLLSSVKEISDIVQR

[7] = biological target: Dual specificity protein kinase CLK1 (Homo sapiens) (UniProt P49759); assay: Inhibition of CLK (unknown origin) in human MDA-MB-468 cells assessed as SRSF4 phosphorylation level incubated for 3 hrs by immunoblot analysis; format: cell-based
[8] = system: HCT-116; assay: Induction of cell cycle arrest in human HCT-116 cells assessed as G0/G1 phase at 0.1 uM incubated for 24 hrs by flow cytometry analysis (Rvb=35.7%); format: functional
[9] = biological target: Dual specificity protein kinase CLK1 (Homo sapiens) (UniProt P49759); assay: Inhibition of CLK (unknown origin) in human HCT-116 cells assessed as induction in alternative splicing effect in S6K skipped exon incubated for 6 hrs by RT-PCR analysis; format: cell-based; details: dose 0.2-5 µM; how it was run: as §1
[10] = biological target: Casein kinase I isoform delta (Homo sapiens) (UniProt P48730); assay: Inhibition of CSNK1D (unknown origin) at 1000 nM in the presence of ATP by Kinome scan method relative to control
Chain of Casein kinase I isoform delta (Homo sapiens) (P48730 whole entry, looked up, canonical isoform): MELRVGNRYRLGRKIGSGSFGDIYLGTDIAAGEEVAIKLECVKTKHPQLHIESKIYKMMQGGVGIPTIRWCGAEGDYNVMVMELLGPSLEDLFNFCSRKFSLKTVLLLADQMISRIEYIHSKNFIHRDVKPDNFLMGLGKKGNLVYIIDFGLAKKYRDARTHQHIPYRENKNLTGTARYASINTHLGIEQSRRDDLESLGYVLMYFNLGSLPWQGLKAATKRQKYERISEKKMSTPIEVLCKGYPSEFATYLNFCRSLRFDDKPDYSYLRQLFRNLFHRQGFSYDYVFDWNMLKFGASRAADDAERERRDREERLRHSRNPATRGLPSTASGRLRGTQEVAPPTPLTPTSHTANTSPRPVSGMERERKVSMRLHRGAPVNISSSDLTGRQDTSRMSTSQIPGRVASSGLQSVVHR

[11] = biological target: Proto-oncogene tyrosine-protein kinase receptor Ret (Homo sapiens) (UniProt P07949); assay: Inhibition of RET (unknown origin) at 100 nM in the presence of ATP by Kinome scan method relative to control
[12] = biological target: Dual specificity protein kinase CLK1 (Homo sapiens) (UniProt P49759); assay: Inhibition of CLK (unknown origin) in human 184-hTERT cells assessed as induction in alternative splicing effect in CDC6-RARA level incubated for 6 hrs by RT-PCR analysis; format: cell-based; details: dose 0.2-5 µM; how it was run: as §1
[13] = biological target: Aurora kinase B (Homo sapiens) (UniProt Q96GD4); assay: Inhibition of AURKB (unknown origin) at 1000 nM in the presence of ATP by Kinome scan method relative to control
[14] = system: HCT-116; assay: Induction of cell cycle arrest in human HCT-116 cells assessed as S phase at 1 uM incubated for 6 hrs by flow cytometry analysis (Rvb=39.3%); format: functional
[15] = system: HCT-116; assay: Induction of cell cycle arrest in human HCT-116 cells assessed as G0/G1 phase at 10 uM incubated for 24 hrs by flow cytometry analysis (Rvb=35.7%); format: functional
[16] = biological target: cAMP-dependent protein kinase catalytic subunit alpha (Homo sapiens) (UniProt P17612); assay: Inhibition of PRKACA (unknown origin) at 100 nM in the presence of ATP by Kinome scan method relative to control
[17] = biological target: Ephrin type-A receptor 1 (Homo sapiens) (UniProt P21709); assay: Inhibition of EPHA1 (unknown origin) at 100 nM in the presence of ATP by Kinome scan method relative to control
[18] = biological target: Dual specificity tyrosine-phosphorylation-regulated kinase 1B (Homo sapiens, UniProt Q9Y463); assay: Inhibition of DYRK1B (unknown origin) using ULight-MBP peptide as substrate incubated for 10 mins in presence of ATP incubated for 45 mins by LANCE Ultra kinase assay
Chain of Dual specificity tyrosine-phosphorylation-regulated kinase 1B (Q9Y463 whole entry): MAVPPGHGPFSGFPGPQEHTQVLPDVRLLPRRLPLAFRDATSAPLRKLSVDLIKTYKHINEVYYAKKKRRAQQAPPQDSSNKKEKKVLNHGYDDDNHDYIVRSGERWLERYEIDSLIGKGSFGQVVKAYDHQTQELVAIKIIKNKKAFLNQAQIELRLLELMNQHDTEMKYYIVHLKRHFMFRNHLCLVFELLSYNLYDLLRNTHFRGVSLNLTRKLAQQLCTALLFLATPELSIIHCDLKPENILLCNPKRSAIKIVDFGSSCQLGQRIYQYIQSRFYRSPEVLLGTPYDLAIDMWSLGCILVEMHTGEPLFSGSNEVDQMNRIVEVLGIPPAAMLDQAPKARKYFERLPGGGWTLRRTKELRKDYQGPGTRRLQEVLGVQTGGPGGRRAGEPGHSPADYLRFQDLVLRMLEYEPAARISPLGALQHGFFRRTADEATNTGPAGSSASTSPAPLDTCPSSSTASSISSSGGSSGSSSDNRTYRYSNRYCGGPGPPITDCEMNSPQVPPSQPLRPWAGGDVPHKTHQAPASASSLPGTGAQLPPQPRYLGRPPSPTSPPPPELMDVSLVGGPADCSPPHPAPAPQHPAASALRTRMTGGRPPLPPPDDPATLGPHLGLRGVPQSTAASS

[19] = biological target: Tyrosine-protein kinase ABL1 (Homo sapiens) (UniProt P00519); assay: Inhibition of ABL1 (unknown origin) at 1000 nM in the presence of ATP by Kinome scan method relative to control; details: time > 6.0 hrs
[20] = biological target: Ephrin type-B receptor 1 (Homo sapiens) (UniProt P54762); assay: Inhibition of EPHB1 (unknown origin) at 1000 nM in the presence of ATP by Kinome scan method relative to control
Chain of Ephrin type-B receptor 1 (Homo sapiens) (P54762 whole entry): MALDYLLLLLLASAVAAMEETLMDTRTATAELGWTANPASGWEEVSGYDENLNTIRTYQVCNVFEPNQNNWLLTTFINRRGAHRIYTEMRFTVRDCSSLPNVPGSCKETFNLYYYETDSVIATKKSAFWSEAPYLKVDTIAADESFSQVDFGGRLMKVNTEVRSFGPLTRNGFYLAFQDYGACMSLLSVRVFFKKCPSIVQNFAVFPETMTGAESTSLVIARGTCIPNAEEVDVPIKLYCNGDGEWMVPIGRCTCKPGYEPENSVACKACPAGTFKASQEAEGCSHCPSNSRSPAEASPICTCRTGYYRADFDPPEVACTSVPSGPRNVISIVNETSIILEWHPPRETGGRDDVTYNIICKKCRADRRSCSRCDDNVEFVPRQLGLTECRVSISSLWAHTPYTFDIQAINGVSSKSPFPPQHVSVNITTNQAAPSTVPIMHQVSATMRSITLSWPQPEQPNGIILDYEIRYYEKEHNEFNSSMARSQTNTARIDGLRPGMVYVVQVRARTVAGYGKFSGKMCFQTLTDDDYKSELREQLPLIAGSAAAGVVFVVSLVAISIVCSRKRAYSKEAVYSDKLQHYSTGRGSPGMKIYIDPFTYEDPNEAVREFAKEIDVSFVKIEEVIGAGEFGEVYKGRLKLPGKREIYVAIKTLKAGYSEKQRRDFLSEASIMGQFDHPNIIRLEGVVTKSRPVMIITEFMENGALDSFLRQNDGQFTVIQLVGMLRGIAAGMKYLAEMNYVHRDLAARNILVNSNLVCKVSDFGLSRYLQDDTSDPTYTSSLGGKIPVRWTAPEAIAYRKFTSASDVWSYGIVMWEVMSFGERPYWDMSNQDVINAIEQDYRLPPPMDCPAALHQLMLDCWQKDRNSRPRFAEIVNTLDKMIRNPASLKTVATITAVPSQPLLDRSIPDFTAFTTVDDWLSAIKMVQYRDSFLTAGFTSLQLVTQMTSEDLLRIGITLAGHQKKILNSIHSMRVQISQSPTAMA

[21] = system: HCT-116; assay: Induction of cell cycle arrest in human HCT-116 cells assessed as G0/G1 phase at 1 uM incubated for 6 hrs by flow cytometry analysis (Rvb=35.0%); format: functional
[22] = biological target: Angiopoietin-1 receptor (Homo sapiens) (UniProt Q02763); assay: Inhibition of TEK (unknown origin) at 1000 nM in the presence of ATP by Kinome scan method relative to control
[23] = biological target: AMP-activated protein kinase (AMPK) alpha-1/beta-1/gamma-1 (Homo sapiens) (UniProt P54619+Q9Y478+Q13131); assay: Inhibition of AMPK A1/B1/G1 (unknown origin) at 100 nM in the presence of ATP by Kinome scan method relative to control; format: protein-complex assay
[24] = biological target: Mitogen-activated protein kinase 11 (Homo sapiens) (UniProt Q15759); assay: Inhibition of MAPK11 (unknown origin) at 100 nM in the presence of ATP by Kinome scan method relative to control
Chain of Mitogen-activated protein kinase 11 (Homo sapiens) (Q15759 whole entry): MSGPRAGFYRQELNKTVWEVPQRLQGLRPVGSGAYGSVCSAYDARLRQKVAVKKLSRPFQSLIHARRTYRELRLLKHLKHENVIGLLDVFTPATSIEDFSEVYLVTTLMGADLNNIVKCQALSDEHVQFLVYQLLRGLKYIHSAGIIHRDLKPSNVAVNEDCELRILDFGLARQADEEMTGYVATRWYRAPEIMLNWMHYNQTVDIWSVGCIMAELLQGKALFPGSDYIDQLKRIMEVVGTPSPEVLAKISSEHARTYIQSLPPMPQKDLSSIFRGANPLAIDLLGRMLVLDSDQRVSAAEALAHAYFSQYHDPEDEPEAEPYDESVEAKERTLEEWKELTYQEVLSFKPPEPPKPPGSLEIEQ

[25] = biological target: Dual specificity tyrosine-phosphorylation-regulated kinase 4 (Homo sapiens) (UniProt Q9NR20); assay: Inhibition of DYRK4 (unknown origin) at 1110 nM in the presence of ATP by Kinome scan method relative to control; details: time > 6.0 hrs
Chain of Dual specificity tyrosine-phosphorylation-regulated kinase 4 (Homo sapiens) (Q9NR20 whole entry): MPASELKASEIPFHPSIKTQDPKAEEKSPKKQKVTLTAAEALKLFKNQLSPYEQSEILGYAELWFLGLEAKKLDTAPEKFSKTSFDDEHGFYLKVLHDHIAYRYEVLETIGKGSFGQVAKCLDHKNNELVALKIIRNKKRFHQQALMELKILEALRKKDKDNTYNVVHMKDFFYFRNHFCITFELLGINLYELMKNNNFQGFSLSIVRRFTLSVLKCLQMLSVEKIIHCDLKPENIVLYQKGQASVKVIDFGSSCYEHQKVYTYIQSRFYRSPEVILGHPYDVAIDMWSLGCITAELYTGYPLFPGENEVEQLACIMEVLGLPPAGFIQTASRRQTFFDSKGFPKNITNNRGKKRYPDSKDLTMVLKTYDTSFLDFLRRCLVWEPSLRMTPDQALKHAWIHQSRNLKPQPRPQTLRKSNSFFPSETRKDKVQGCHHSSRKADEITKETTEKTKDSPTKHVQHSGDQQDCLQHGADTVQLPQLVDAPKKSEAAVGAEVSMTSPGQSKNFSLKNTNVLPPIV

[26] = biological target: Calcium/calmodulin-dependent protein kinase type 1 (Homo sapiens) (UniProt Q14012); assay: Inhibition of CAMK1 (unknown origin) at 1000 nM in the presence of ATP by Kinome scan method relative to control
[27] = biological target: Ephrin type-B receptor 1 (Homo sapiens) (UniProt P54762); assay: Inhibition of EPHB1 (unknown origin) at 100 nM in the presence of ATP by Kinome scan method relative to control
[28] = system: HCT-116; assay: Induction of apoptosis in human HCT-116 cells assessed as necrosis cells at 5 uM incubated for > 6 hrs by annexin V/PI staining based analysis (Rvb=0.55%); format: functional
[29] = system: HCT-116; assay: Induction of cell cycle arrest in human HCT-116 cells assessed as G0/G1 phase at 0.5 uM incubated for 6 hrs by flow cytometry analysis (Rvb=35.0%); format: functional
[30] = biological target: Cyclin-dependent kinase 5/CDK5 activator 1 (Homo sapiens) (UniProt Q00535+Q15078); assay: Inhibition of CDK5/p25 (unknown origin) at 100 nM in the presence of ATP by Kinome scan method relative to control; format: protein-complex assay
[31] = biological target: Dual specificity tyrosine-phosphorylation-regulated kinase 1A (Homo sapiens, UniProt Q13627); assay: Inhibition of DYRK1A (unknown origin) at 1110 nM in the presence of ATP by Kinome scan method relative to control; details: time > 6.0 hrs

## CN1CCN(C(=O)C(C)(C)c2ccc(C(=O)Nc3cn4cc(-c5ccncc5)ccc4n3)cc2)CC1 [T3-CLK]
[1]
  inhibition: Dose-Dependent Effect
[2]
  inhibition: -3%
[3]
  viability at 5 µM: 86.6%
[4]
  Activity: 3.4%
[5]
  inhibition: 25%
[6]
  inhibition: 10%
[7]
  inhibition: Active
[8]
  Activity: 38.7%
[9]
  inhibition: Dose-Dependent Effect
[10]
  inhibition: 4%
[11]
  inhibition: -1%
[12]
  inhibition: Dose-Dependent Effect
[13]
  inhibition: 16%
[14]
  Activity: 47%
[15]
  Activity: 21.3%
[16]
  inhibition: -2%
[17]
  inhibition: -2%
[18]
  IC50: 230 nM
[19]
  inhibition: 56%
[20]
  inhibition: 4%
[21]
  Activity: 18.4%
[22]
  inhibition: 0%
[23]
  inhibition: -2%
[24]
  inhibition: 1%
[25]
  inhibition: -3%
[26]
  inhibition: 5%
[27]
  inhibition: 5%
[28]
  Activity: 0.87%
[29]
  Activity: 18.4%
[30]
  inhibition: 2%
[31]
  inhibition: 97%
